Test results as given in PMC6839502 (Journal of Alzheimer's Disease, 2019).
Entries after “also recorded” stand apart in the source; their conditions may differ. Where two headings read alike, the source gives them in different places.

What was measured:
[1] = ECG QTcF change in SAD and MAD studies; format: in vivo, human
[2] = system: pigmented C57BL/6J mice; conditions: long-term toxicology studies / 3 weeks of treatment in pigmented C57BL/6J mice; cited from earlier work
[3] = format: in vivo, human; conditions: for AUCtau / Cmax / CL/F / Cmin / Rac (observed accumulation ratio) / Vz/F / AUCinf: geometric mean (% CV); for t1/2: arithmetic mean±SD
Summary of the method: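 Healthy adults (18–55 y) or older subjects (60–85 y) received oral QD doses for 14 days, fasted on Day 1. Plasma was sampled pre-dose and at 0.5, 1, 2, 4, 8, 12, and 24 h, plus 1.5 h (B8271001) or 6 h (B8271004). Day 14 sampling extended to 120 h. Urine was also collected. Samples were analysed by validated HPLC-MS/MS; plasma LLOQ 0.500 or 5.00 ng/mL, urine LLOQ 0.050 ng/mL. Parameters were derived by non-compartmental analysis.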

[4] = 5 mg QD, Day 14, healthy adults
[5] = 15 mg QD, Day 1, healthy adults
[6] = 15 mg QD, Day 7, healthy adults
[7] = 15 mg QD, Day 14, healthy adults
[8] = 50 mg QD, Day 1, healthy adults
[9] = 50 mg QD, Day 1, healthy older subjects
[10] = 50 mg QD, Day 7, healthy adults
[11] = 50 mg QD, Day 14, healthy adults
[12] = 50 mg QD, Day 14, healthy older subjects
[13] = 50 mg or 125 mg QD, healthy older subjects
[14] = 125 mg QD, Day 1, healthy adults
[15] = 125 mg QD, Day 1, healthy older subjects
[16] = 125 mg QD, Day 7, healthy adults
[17] = 125 mg QD, Day 14, healthy adults
[18] = 125 mg QD, Day 14, healthy older subjects
[19] = 275 mg QD, Day 1, healthy adults
[20] = 275 mg QD, Day 7, healthy adults
[21] = 275 mg QD, Day 14, healthy adults
[22] = multiple doses, healthy adults (Part B)
[23] = single 3 mg fasted, healthy adults
[24] = single 12 mg fasted, healthy adults
[25] = single 40 mg fasted, healthy adults
[26] = single 160 mg fasted, healthy adults
[27] = single 200 mg fasted, healthy adults
[28] = single 200 mg fed, healthy adults
[29] = single 400 mg fasted, healthy adults
[30] = single 540 mg fasted, healthy adults

C[C@H]1C[C@H]2CSC(N)=N[C@@]2(c2nc(NC(=O)c3ccc(OC(F)F)cn3)cs2)CO1 [PF-06751979]
Maximum placebo-adjusted mean QTcF change from baseline ([1]; 275 mg QD for 14 days, 90% CI: 4.5, 21.1): 12.8 ms | Maximum placebo-adjusted mean QTcF change from baseline ([1]; single dose 540 mg, 90% CI: 7.6, 22.2): 14.9 ms | Hair color (pigmentation) change [2]: not observed; also recorded: did not reveal pigmentation changes | AUCtau ([3]; 5 mg QD, Day 1, healthy adults): 167.7 (18) ng.hr/mL | Cmax ([3]; 5 mg QD, Day 1, healthy adults): 10.12 (22) ng/mL | Tmax ([3]; 5 mg QD, Day 1, healthy adults, median (range)): 3.98 (2.03–12.3) h | AUCtau ([3]; 5 mg QD, Day 7, healthy adults): 395.2 (20) ng.h/mL | Cmax ([3]; 5 mg QD, Day 7, healthy adults): 20.68 (22) ng/mL | Tmax ([3]; 5 mg QD, Day 7, healthy adults, median (range)): 6.02 (3.95–8.05) h | t1/2 [3, 4]: 37.15 ± 5.20 h | AUCtau [3, 4]: 422.2 (20) ng.hr/mL | CL/F [3, 4]: 197.1 (20) mL/min | Cmax [3, 4]: 22.41 (23) ng/mL | Cmin [3, 4]: 12.55 (22) ng/mL | Rac (observed accumulation ratio) [3, 4]: 2.52 (12) | Vz/F [3, 4]: 628.7 (18) L | Tmax ([3]; 5 mg QD, Day 14, healthy adults, median (range)): 4.01 (3.98–8.02) h | AUCtau [3, 5]: 478.8 (20) ng.hr/mL | Cmax [3, 5]: 28.90 (22) ng/mL | Tmax ([3]; 15 mg QD, Day 1, healthy adults, median (range)): 4.07 (4.00–7.83) h | AUCtau [3, 6]: 1149 (12) ng.h/mL | Cmax [3, 6]: 64.34 (12) ng/mL | Tmax ([3]; 15 mg QD, Day 7, healthy adults, median (range)): 4.02 (2.17–8.03) h | t1/2 [3, 7]: 30.65 ± 3.19 h | AUCtau [3, 7]: 1152 (13) ng.hr/mL | CL/F [3, 7]: 216.9 (12) mL/min | Cmax [3, 7]: 64.63 (14) ng/mL | Cmin [3, 7]: 32.75 (14) ng/mL | Rac (observed accumulation ratio) [3, 7]: 2.41 (14) | Vz/F [3, 7]: 573.2 (12) L | Tmax ([3]; 15 mg QD, Day 14, healthy adults, median (range)): 4.05 (4.02–7.87) h | AUCtau [3, 8]: 1739 (14) ng.hr/mL | Cmax [3, 8]: 120.6 (17) ng/mL | Tmax ([3]; 50 mg QD, Day 1, healthy adults, median (range)): 2.99 (1.02–4.07) h | AUCtau [3, 9]: 1621 (22) ng.hr/mL | Cmax [3, 9]: 102.9 (25) ng/mL | Tmax ([3]; 50 mg QD, Day 1, healthy older subjects, median (range)): 4.00 (2.02–7.98) h | AUCtau [3, 10]: 4181 (20) ng.h/mL | Cmax [3, 10]: 241.1 (20) ng/mL | Tmax ([3]; 50 mg QD, Day 7, healthy adults, median (range)): 3.83 (1.43–4.07) h | t1/2 [3, 11]: 37.36 ± 5.91 h | AUCtau [3, 11]: 4236 (24) ng.hr/mL | CL/F [3, 11]: 196.9 (24) mL/min | Cmax [3, 11]: 245.7 (21) ng/mL | Cmin [3, 11]: 120.4 (25) ng/mL | Rac (observed accumulation ratio) [3, 11]: 2.43 (15) | Vz/F [3, 11]: 629.0 (27) L | Tmax ([3]; 50 mg QD, Day 14, healthy adults, median (range)): 3.00 (0.88–8.08) h | t1/2 [3, 12]: 39.95 ± 3.18 h | AUCtau [3, 12]: 4505 (20) ng.h/mL | CL/F [3, 12]: 184.9 (20) mL/min | Cmax [3, 12]: 256.4 (23) ng/mL | Cmin [3, 12]: 135.8 (18) ng/mL | Vz/F [3, 12]: 637.4 (23) L | Tmax ([3]; 50 mg QD, Day 14, healthy older subjects, median (range)): 4.00 (2.00–4.20) h | Median Tmax [3, 13]: 4 h | Steady state achieved by [3, 13]: ≤ 7 days | AUCtau [3, 14]: 6380 (15) ng.hr/mL | Cmax [3, 14]: 442.7 (20) ng/mL | Tmax ([3]; 125 mg QD, Day 1, healthy adults, median (range)): 4.00 (2.00–6.03) h | AUCtau [3, 15]: 5238 (24) ng.hr/mL | Cmax [3, 15]: 377.1 (30) ng/mL | Tmax ([3]; 125 mg QD, Day 1, healthy older subjects, median (range)): 4.00 (2.00–4.03) h | AUCtau [3, 16]: 13810 (16) ng.h/mL | Cmax [3, 16]: 818.7 (19) ng/mL | Tmax ([3]; 125 mg QD, Day 7, healthy adults, median (range)): 3.00 (2.00–6.00) h | t1/2 [3, 17]: 30.73 ± 5.75 h | AUCtau [3, 17]: 13990 (14) ng.hr/mL | CL/F [3, 17]: 149.0 (14) mL/min | Cmax [3, 17]: 837.6 (16) ng/mL | Cmin [3, 17]: 390.3 (18) ng/mL | Rac (observed accumulation ratio) [3, 17]: 2.19 (11) | Vz/F [3, 17]: 390.5 (23) L | Tmax ([3]; 125 mg QD, Day 14, healthy adults, median (range)): 4.00 (2.00–12.00) h | t1/2 [3, 18]: 40.76 ± 3.90 h | AUCtau [3, 18]: 14750 (23) ng.h/mL | CL/F [3, 18]: 141.4 (23) mL/min | Cmax [3, 18]: 879.4 (28) ng/mL | Cmin [3, 18]: 429.9 (23) ng/mL | Vz/F [3, 18]: 496.1 (30) L | Tmax ([3]; 125 mg QD, Day 14, healthy older subjects, median (range)): 4.00 (2.00–4.03) h | AUCtau [3, 19]: 13260 (18) ng.hr/mL | Cmax [3, 19]: 983.0 (18) ng/mL | Tmax ([3]; 275 mg QD, Day 1, healthy adults, median (range)): 4.00 (2.00–4.00) h | AUCtau [3, 20]: 31210 (14) ng.h/mL | Cmax [3, 20]: 2000 (14) ng/mL | Tmax ([3]; 275 mg QD, Day 7, healthy adults, median (range)): 2.00 (2.00–4.00) h | t1/2 [3, 21]: 37.79 ± 7.73 h | AUCtau [3, 21]: 29470 (12) ng.hr/mL | CL/F [3, 21]: 155.3 (13) mL/min | Cmax [3, 21]: 1869 (14) ng/mL | Cmin [3, 21]: 868.5 (15) ng/mL | Rac (observed accumulation ratio) [3, 21]: 2.27 (11) | Vz/F [3, 21]: 498.3 (27) L | Tmax ([3]; 275 mg QD, Day 14, healthy adults, median (range)): 4.00 (2.00–4.00) h | Mean of dose recovered unchanged in the urine ([3]; across the dose range studied, multiple doses): 7–10% | Median Tmax ([3]; fasted state, single doses 3 mg to 540 mg and multiple doses up to 275 mg QD, healthy adults): 3 to 4 h | Mean t1/2 across doses ([3]; healthy adults): 29 to 39 h | Observed t1/2 ([3]; healthy older subjects): approximately 40 h | Plasma accumulation at Day 14 ([3]; healthy older subjects): 2.8 fold | Accumulation on Day 14 [3, 22]: 2.1- to 2.5 fold | Steady state achieved by [3, 22]: ≤ 7 days | t1/2 [3, 23]: 29.30 ± 0.60 h | AUCinf [3, 23]: 289.7 (8) ng.hr/mL | CL/F [3, 23]: 172.3 (8) mL/min | Cmax [3, 23]: 8.4 (14) ng/mL | Vz/F [3, 23]: 436.8 (6) L | Tmax ([3]; single 3 mg fasted, healthy adults, median (range)): 4.03 (4.00–8.00) h | t1/2 [3, 24]: 32.94 ± 4.92 h | AUCinf [3, 24]: 1142 (25) ng.hr/mL | CL/F [3, 24]: 175.0 (25) mL/min | Cmax [3, 24]: 27.4 (36) ng/mL | Vz/F [3, 24]: 494.8 (20) L | Tmax ([3]; single 12 mg fasted, healthy adults, median (range)): 4.11 (2.0–12.00) h | t1/2 [3, 25]: 32.12 ± 3.64 h | AUCinf [3, 25]: 3121 (25) ng.hr/mL | CL/F [3, 25]: 213.4 (25) mL/min | Cmax [3, 25]: 78.7 (30) ng/mL | Vz/F [3, 25]: 591.4 (26) L | Tmax ([3]; single 40 mg fasted, healthy adults, median (range)): 4.08 (2.00–8.05) h | t1/2 [3, 26]: 39.33 ± 8.20 h | AUCinf [3, 26]: 17050 (18) ng.hr/mL | CL/F [3, 26]: 156.3 (18) mL/min | Cmax [3, 26]: 530.8 (41) ng/mL | Vz/F [3, 26]: 523.2 (25) L | Tmax ([3]; single 160 mg fasted, healthy adults, median (range)): 3.03 (1.87–4.08) h | t1/2 [3, 27]: 35.20 ± 8.97 h | AUCinf [3, 27]: 22850 (17) ng.hr/mL | CL/F [3, 27]: 145.8 (17) mL/min | Cmax [3, 27]: 643.2 (19) ng/mL | Vz/F [3, 27]: 433.7 (18) L | Tmax ([3]; single 200 mg fasted, healthy adults, median (range)): 4.00 (2.00–6.07) h | Food effect on plasma exposure (Cmax and AUCinf) ([3]; single 200 mg fed vs fasted): no apparent food effect | t1/2 [3, 28]: 33.38 ± 6.25 h | AUCinf [3, 28]: 23260 (15) ng.hr/mL | CL/F [3, 28]: 143.3 (15) mL/min | Cmax [3, 28]: 630.2 (9) ng/mL | Vz/F [3, 28]: 408.1 (16) L | Tmax ([3]; single 200 mg fed, healthy adults, median (range)): 6.00 (4.00–8.00) h | Tmax ([3]; single 200 mg in a fed state): 6 h | t1/2 [3, 29]: 34.70 ± 8.97 h | AUCinf [3, 29]: 44980 (17) ng.hr/mL | CL/F [3, 29]: 148.3 (17) mL/min | Cmax [3, 29]: 1436.0 (10) ng/mL | Vz/F [3, 29]: 433.0 (19) L | Tmax ([3]; single 400 mg fasted, healthy adults, median (range)): 3.02 (2.00–4.00) h | t1/2 [3, 30]: 35.85 ± 8.10 h | AUCinf [3, 30]: 63420 (9) ng.hr/mL | CL/F [3, 30]: 142.0 (9) mL/min | Cmax [3, 30]: 1829.0 (19) ng/mL | Vz/F [3, 30]: 431.1 (19) L | Tmax ([3]; single 540 mg fasted, healthy adults, median (range)): 3.01 (2.00–6.02) h
